Legend:
[1] = target: Beta-2 adrenergic receptor (Homo sapiens) (UniProt P07550); conditions: CHO
[2] = target: Beta-3 adrenergic receptor (Homo sapiens) (UniProt P13945); test: Intrinsic activity against Beta3-AR expressed in CHO cells in cAMP-RIA assay; format: functional, cell-based
[3] = target: Beta-2 adrenergic receptor (Homo sapiens) (UniProt P07550); conditions: CHO; remark: listed apart in the source
[4] = target: Beta-3 adrenergic receptor (Homo sapiens) (UniProt P13945); test: Agonistic potency against Beta3-AR expressed in CHO cells by using cAMP-RIA assay;MA means minimal activity; format: functional, cell-based
[5] = target: Beta-3 adrenergic receptor (Homo sapiens) (UniProt P13945); test: Agonistic potency against Beta3-AR expressed in CHO cells by using cAMP-RIA assay; format: functional, cell-based
[6] = target: Beta-2 adrenergic receptor (Homo sapiens) (UniProt P07550); test: Agonistic potency against BETA2-AR expressed in CHO cells by using cAMP-RIA assay;MA means minimal activity; format: functional, cell-based
[7] = target: Beta-1 adrenergic receptor (Homo sapiens) (UniProt P08588); conditions: CHO
Sequence of Beta-1 adrenergic receptor (Homo sapiens) (P08588 whole entry, looked up): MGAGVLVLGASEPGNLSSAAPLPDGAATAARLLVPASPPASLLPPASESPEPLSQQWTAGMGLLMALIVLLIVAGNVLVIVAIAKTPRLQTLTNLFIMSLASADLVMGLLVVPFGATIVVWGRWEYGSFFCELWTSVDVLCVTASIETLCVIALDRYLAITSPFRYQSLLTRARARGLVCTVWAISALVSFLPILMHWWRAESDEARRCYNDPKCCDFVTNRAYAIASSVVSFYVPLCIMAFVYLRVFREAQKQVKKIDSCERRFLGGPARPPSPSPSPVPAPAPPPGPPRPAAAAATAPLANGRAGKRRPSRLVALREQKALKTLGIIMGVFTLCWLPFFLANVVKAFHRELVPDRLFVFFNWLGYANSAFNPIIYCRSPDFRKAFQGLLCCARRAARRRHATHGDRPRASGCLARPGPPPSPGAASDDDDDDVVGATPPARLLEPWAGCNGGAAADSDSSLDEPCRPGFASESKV

[8] = target: Beta-1 adrenergic receptor (Homo sapiens) (UniProt P08588); conditions: CHO; remark: listed apart in the source
[9] = target: Beta-1 adrenergic receptor (Homo sapiens) (UniProt P08588); conditions: CHO; remark: listed apart in the source
[10] = target: Beta-3 adrenergic receptor (Homo sapiens) (UniProt P13945); conditions: CHO
[11] = target: Beta-2 adrenergic receptor (Homo sapiens) (UniProt P07550); conditions: CHO; remark: listed apart in the source
[12] = target: Beta-3 adrenergic receptor (Homo sapiens) (UniProt P13945); conditions: CHO; remark: listed apart in the source
[13] = target: Beta-2 adrenergic receptor (Homo sapiens) (UniProt P07550); conditions: CHO; remark: listed apart in the source
[14] = target: Beta-1 adrenergic receptor (Homo sapiens) (UniProt P08588); conditions: CHO; remark: listed apart in the source
[15] = target: Beta-2 adrenergic receptor (Homo sapiens) (UniProt P07550); test: Agonistic potency against BETA2-AR expressed in CHO cells by using CRE-LUC assay;MA means minimal activity; format: functional, cell-based
Outline: (§1)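 CHO cells transfected by electroporation (single 70-ms, 150-V pulse) with human receptor and CRE–luciferase reporter; seeded 40 000/well, grown 20 h, then exposed 4 h to drug at 10^-11–10^-4 M. Cells lysed, luciferase light read by luminometer, duplicates per concentration. Response as percent of maximum to (-)isoproterenol 10^-6 M; pKact = -log molar concentration giving 50% of own maximal response; mean ± SEM.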

[16] = target: Beta-1 adrenergic receptor (Homo sapiens) (UniProt P08588); test: Agonistic potency against BETA1-AR expressed in CHO cells by using CRE-LUC assay;MA means minimal activity; format: functional, cell-based
Outline: as §1

[17] = target: Beta-3 adrenergic receptor (Homo sapiens) (UniProt P13945); test: Agonistic potency against Beta3-AR expressed in CHO cells by using cAMP-RIA assay; MA means minimal activity; format: functional, cell-based

Sequence of Beta-2 adrenergic receptor (Homo sapiens) (P07550 whole entry, looked up): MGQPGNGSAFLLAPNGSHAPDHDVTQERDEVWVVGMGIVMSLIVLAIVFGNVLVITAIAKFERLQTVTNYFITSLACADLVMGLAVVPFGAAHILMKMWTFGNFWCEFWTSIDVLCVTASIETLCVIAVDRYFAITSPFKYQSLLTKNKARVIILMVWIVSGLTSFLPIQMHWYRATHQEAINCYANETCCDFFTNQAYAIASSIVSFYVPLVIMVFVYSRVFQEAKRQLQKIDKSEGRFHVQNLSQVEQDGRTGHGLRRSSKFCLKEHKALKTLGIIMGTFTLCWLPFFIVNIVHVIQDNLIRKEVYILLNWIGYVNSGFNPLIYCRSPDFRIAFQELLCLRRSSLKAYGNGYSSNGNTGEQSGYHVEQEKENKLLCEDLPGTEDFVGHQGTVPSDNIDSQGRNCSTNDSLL
Sequence of Beta-3 adrenergic receptor (Homo sapiens) (P13945 whole entry, looked up): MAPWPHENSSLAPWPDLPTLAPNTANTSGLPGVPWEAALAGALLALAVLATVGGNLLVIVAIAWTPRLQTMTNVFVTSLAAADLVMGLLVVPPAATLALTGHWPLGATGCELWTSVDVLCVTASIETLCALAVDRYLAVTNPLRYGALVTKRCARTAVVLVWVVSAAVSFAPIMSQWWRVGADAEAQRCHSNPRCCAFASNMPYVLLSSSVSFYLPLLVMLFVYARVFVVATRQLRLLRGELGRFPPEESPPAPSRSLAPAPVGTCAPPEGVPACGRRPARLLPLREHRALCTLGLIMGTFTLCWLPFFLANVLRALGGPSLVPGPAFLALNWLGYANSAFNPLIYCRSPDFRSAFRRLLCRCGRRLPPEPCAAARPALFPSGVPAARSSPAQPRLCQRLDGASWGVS

SMILES: COc1c(I)cc(CC2NCCc3c2ccc(O)c3I)cc1I (stereo not drawn)
- IA [1]: 65
- IA [2]: 8
- pK [3]: 6.77
- MA [4]: Partial agonist

SMILES: COc1c(I)cc(CC2NCCc3c2ccc(O)c3Br)cc1I (stereo not drawn)
- IA [1]: 26
- IA [2]: 31
- pK [5]: 8.25
- MA [6]: Partial agonist

SMILES: COc1cc(C[C@@H]2NCCc3cc(O)c(O)cc32)cc(OC)c1OC
- IA [1]: 95
- IA [2]: 95
- IA [7]: 109
- pK [3]: 8.33
- pK [8]: 8.7
- pK [5]: 8.6

SMILES: COc1c(I)cc(CC2NCCc3cc(O)ccc32)cc1I (stereo not drawn)
- IA [1]: 44
- IA [9]: 58
- IA [2]: 106
- pK [10]: 7.45
- pK [3]: 6.87
- pK [11]: 6.36
- IA [12]: 90
- IA [13]: 38
- pK [5]: 7.88
- pK [14]: 5.71

SMILES: COc1c(I)cc(CC2NCCc3cc(O)c(O)cc32)cc1I (stereo not drawn)
- IA [1]: 52
- IA [2]: 120
- IA [7]: 103
- pK [3]: 8.84
- pK [8]: 8.11
- pK [5]: 8.76

SMILES: COc1c(I)cc(CC2NCCc3cc(O)c(I)cc32)cc1I (stereo not drawn)
- IA [1]: 4
- IA [2]: 35
- pK [5]: 7.92
- MA [6]: Partial agonist

SMILES: COc1c(I)cc(CC2NCCc3c2cc(I)c(O)c3I)cc1I (stereo not drawn)
- IA [1]: 6
- IA [2]: 18
- MA [4]: Partial agonist
- MA [6]: Partial agonist

SMILES: COc1c(I)cc(CC2NCCc3ccccc32)cc1I (stereo not drawn)
- IA [1]: 15
- IA [9]: 22
- IA [2]: 52
- pK [10]: 7.54
- MA [15]: Partial agonist
- IA [12]: 62
- MA [16]: Partial agonist
- IA [13]: 21
- pK [5]: 8.2
- MA [6]: Partial agonist

SMILES: COc1c(I)cc(CC2NCCc3c2cc(Br)c(O)c3Br)cc1I (stereo not drawn)
- IA [1]: 3
- IA [2]: 20
- MA [17]: Partial agonist

SMILES: CC(C)NCC(O)c1ccc(O)c(O)c1 (stereo not drawn)
- pK [10]: 7.74
- IA [12]: 100
